# Laboratory results as given in ChEMBL document CHEMBL4513216, “Probing the Open Global Health Chemical Diversity Library for Multistage-Active Starting Points for Next-Generation Antimalarials” (ACS Infect Dis, 2020).
# Experiment: Toxicity liver stage against HepG2, at 10uM
# Format: cell-based
# Design: test concentration 10 uM, cell line HepG2-A16-CD81EGFP
# Conditions: human, HepG2-A16-CD81EGFP cells; read-out: INHIBITION
# In short: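 Uninfected HepG2-A16-CD81EGFP cells, 3 × 10^3 per well, 1536-well, plated on prespotted compound at 10 μM final, parasite-free screening media added to match infected plates; puromycin 10 μM positive, DMSO 0.5% negative; run in parallel with 48 h PbLuc assay at 37 °C, 5% CO2; viability by CellTiter-Glo luminescence, normalized to controls.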
row,SMILES,cytotoxicity at 10 µM [%]
1,CC(C)(C)n1ncc2c(=O)n(CC(=O)NCc3ccccc3Cl)cnc21,-9.03
2,Cn1cncc1-c1nnc([C@H]2CCN(Cc3ncc[nH]3)C2)o1,1.62
3,CC(C)(C)C(=O)N1C[C@@H](F)[C@@H](OCc2nc3ccccc3o2)C1,3.33
4,CC(=O)N1N=C(COc2ccc(Cl)cc2)OC1c1ccccc1 (stereo not given),9.87
5,CCCNc1ccc(C(=O)NCCc2cccc(Cl)c2)cn1,1.17
6,O=C(Cc1cc(-c2ccc3c(c2)OCCO3)on1)NCc1ccccn1,26.4
7,Cn1cc(S(=O)(=O)NCCc2ccsc2)cn1,5.26
8,CC(=O)NCC(=O)N1Cc2cc(-c3cc[nH]n3)ccc2C1c1cnco1 (stereo not given),13.5
9,CN1CC[C@H]2[C@H](C[C@@H](Cn3cncn3)N2c2nccs2)C1,-144
10,Cc1cccc(S(=O)(=O)N2CCCc3c(c(=O)n(C)n3C)C2)c1,-2.08
11,CS(=O)(=O)N1CC(c2ncn3ccccc23)C1,5.6
12,O=C(c1cnccn1)N1CC[C@H]2[C@H]1CCN2S(=O)(=O)C1CC1,-168
13,COc1ccc(N2CCN(CC(O)c3cc(C)ccc3C)CC2)cc1 (stereo not given),7.25
14,COc1ccc(OC)c(C2SCC(=O)Nc3n[nH]cc32)c1 (stereo not given),12.8
15,Nc1ncccc1C(=O)NCc1cccc(Cl)c1,20.5
16,O=C(c1nn[nH]c1Nc1ccc(Cl)cc1)N1CCCCCC1,34.5
17,Nc1ncc(-c2ccc(C(F)(F)F)cc2)c(C2CCCNC2)n1 (stereo not given),27.1
18,Cc1cccc(CN2CCCC2c2cccc(Nc3nccs3)n2)c1 (stereo not given),0.81
19,CC1CCN(c2ncc(-c3ccccc3F)c(-c3nccn3C)n2)CC1,27.1
20,CCC1c2ccsc2CCN1Cc1cc2c(cc1OC)OCCO2 (stereo not given),29.4
21,C=C(C)C(=O)N1CCC(C(=O)c2cc(C)cnc2N)CC1,-2.88
22,Cc1ccc(F)cc1C(=O)N1CCOCC12CCCC2,-8.68

row,SMILES,cytotoxicity at 10 µM [%]
1,N#Cc1ccccc1OCCN1CCC(C(=O)N2CCOCC2)CC1,-47.2
2,COC(=O)CC(NC(=O)c1cccc(CS(C)(=O)=O)c1)c1cccs1 (stereo not given),-44.8
3,CC1CCCCN1C(=O)Cn1cnc(C#N)n1 (stereo not given),-18.8
4,CC(CNC(=O)CCCn1cncn1)N1CCc2ccccc2C1 (stereo not given),-130
5,CCc1cnc(CNC(=O)NCCc2ccc(O)cc2)s1,2.31
6,COc1ncc(NCc2ccc(Cl)c(Cl)c2)cc1C(N)=O,32.7
7,CCOc1ccc(C(=O)NCc2ccnc(N3CCCC3)c2)cn1,6.62
8,CN(C)C(=O)N1CCC(C(=O)NCCNc2ncccc2C#N)CC1,18.3
9,CC(NC(=O)CN1CCN(c2ccncc2Cl)CC1)c1ccco1 (stereo not given),-6.02
10,COCCNc1ccccc1CNC(=O)NCc1nc(C)c(C)s1,5.75
11,O=C(c1cnc(OCC(F)(F)F)c(Cl)c1)N1CCc2ccc(O)cc2C1,-5.38
12,Cc1ccc(NC(=O)CN(C)C(=O)c2ccc(-n3cccc3)nc2)nc1,12.4
13,CCN(CCS(=O)(=O)c1ccc(Cl)cc1)Cc1ccc(OC)c(OC)c1,31.7
14,N#CCCN(Cc1ccco1)C(=O)c1ccc(OCC2CC2)cc1,-5.87
15,Cc1n[nH]c(C)c1C1COCCN1c1ncnc2sccc12 (stereo not given),23.1
16,Cc1ccc(S(=O)(=O)N2CCCCC(N3CCN(C)CC3)C2)cc1F (stereo not given),6.24
17,c1cc(CNCc2ccnc(N3CCCCC3)c2)c2c(c1)OCCCO2,21.4
18,OC(CN(Cc1ccccc1)Cc1ccon1)c1cccs1 (stereo not given),-0.359
19,Cc1cnn(CC2CCCN2Cc2coc(-c3ccc(F)cc3)n2)c1 (stereo not given),-0.953
20,C1=C(c2c[nH]c3ncccc23)CCN(Cc2nnc(C3CC3)o2)C1,30.7
21,Cc1cc(NCC2(O)CCOCC2)nc2ccccc12,-8.98
22,O=C(NC1CCN(c2cc(-n3ccnc3)ncn2)CC1)c1ccncc1,5.94

row,SMILES,cytotoxicity at 10 µM [%]
1,CC(Nc1cnn(C)c(=O)c1Cl)c1ccc(F)c(F)c1 (stereo not given),31.3
2,Cc1nc(O)ccc1C(=O)N1CCCC1c1nc(-c2ccccc2)n[nH]1 (stereo not given),0.636
3,CCC(C(=O)Nc1ccc2nc(C)oc2c1)N1CCCC1=O (stereo not given),-41.9
4,CC(NCc1ccsc1)c1ccc(OCc2nccn2C)cc1 (stereo not given),-6.37
5,Cc1cc(F)ccc1N1CCCC(NC(=O)CCCn2ccnc2)C1 (stereo not given),3.45
6,CCN1CCN(CCNc2nc3ccc(C)cc3c(=O)n2C)CC1,10.7
7,Cc1cc(C)n(C2CN(CC(=O)N(C)Cc3ccc(C)o3)C2)n1,-6.24
8,CCN1CCN(C)C2(CCN(C(=O)CC(F)(F)F)CC2)C1=O,0.797
9,Cc1cccc(S(=O)(=O)N2CCC3(CC2)CC(N(C)C)CO3)c1 (stereo not given),-126
10,CCC(=O)N1CCc2onc(CNS(C)(=O)=O)c2C1,-96.5
11,O=C(c1ccccc1F)N1CC[C@@H]2CN(c3ncccn3)CCO[C@@H]2C1,-78.1
12,CC(=O)N1Cc2nc(C(=O)NCCc3cccnc3)oc2C1,-81.8
13,CC(C)NC(=O)[C@@H]1CN(Cc2nccs2)C[C@H]2OCC[C@H]21,-93.5
14,Cc1ccc(CN2CCC3(CC(=O)N(c4ccc5c(c4)OCO5)C3)C2)o1 (stereo not given),-70.2
15,O=C(NCC1CCCN(Cc2cccc3nonc23)C1)c1ccc[nH]1 (stereo not given),-42.2
16,CCC(C(=O)N(Cc1ccccn1)C1CCCCC1)n1cccn1 (stereo not given),-45.3
17,COc1ccc2cc(C3CN(C(=O)COC(C)C)CCO3)ccc2c1 (stereo not given),7.29
18,CCNc1ncc(C(=O)N[C@@H](C)[C@H](O)c2ccccc2)cn1,-4.71
19,CC(C)(C)c1cn(C2CCN(C3CCSC3)CC2)nn1 (stereo not given),-3.99
20,CCn1cc(CN2CCCC(c3[nH]ncc3-c3ccc(C)cc3)C2)cn1 (stereo not given),-1.67
21,Cc1cccc(N2CCN(CCC(=O)NCc3ccc(C)s3)CC2)c1,-0.432
22,O=C(CCC1CCN(Cc2ccncc2)CC1)Nc1ccccc1Cl,-3.9

row,SMILES,cytotoxicity at 10 µM [%]
1,CC(=O)c1ccc(C(=O)NCc2cccnc2N2CCCC(O)C2)s1 (stereo not given),-0.147
2,O=C(Cc1ccccc1)C1CCCN(Cc2cncn2C2CCCC2)C1 (stereo not given),-1.11
3,COc1ccc(Cl)cc1-n1cnc(CCNC(C)=O)c1,2.29
4,CN(Cc1ccc(C2CC(=O)Nc3cc4[nH]ncc4cc32)o1)S(C)(=O)=O (stereo not given),34.1
5,FC(F)(F)CCc1ccnc(NCc2csc(N3CCOCC3)n2)n1,-4.13
6,CN1CCc2[nH]nc(C(=O)N3CCC4(CCCO4)CC3)c2C1,-47.1
7,CCN(CCN(C)C)c1nc(CCN)nc2sc(C)c(C)c12,-1.78
8,CN1CCN(Cc2cnn(-c3ccc(F)cc3)c2)[C@H]2CS(=O)(=O)C[C@H]21,12.8
9,CSCCC1c2nc[nH]c2CCN1Cc1ccccc1C(F)(F)F (stereo not given),1.09
10,CCn1cc(CN2CCCC(COc3ccccc3F)C2)cn1 (stereo not given),-47.7
11,O=C(c1cn(CC(=O)N2CCCC2)c2ccccc12)C1CC1,14.2
12,NC(=O)c1ccccc1-n1cc(-c2cccc(C(=O)O)c2)cn1,-5.65
13,Cc1ccsc1CN(CCN(C)C)C(=O)c1cc2ccccc2[nH]1,-139
14,CCN(CC)S(=O)(=O)N1CCCC(c2nccn2Cc2ccncc2)C1 (stereo not given),9.2
15,CC(C)N1CCC2(CCCN(Cc3ccc(F)cc3)C2=O)C1 (stereo not given),-28.7
16,CC(=O)N1CCc2c(nc(N(C)C)nc2NCCCn2ccnc2C)C1,-7.42
17,CNCc1cn(C2CCN(C(=O)NCc3ccco3)CC2)nn1,1.11
18,Fc1ccccc1CN1CCCN(c2ccc3cc[nH]c3n2)CC1,-15.2
19,COC(=O)Cn1c(C)cc(=O)c2cc(F)ccc21,2.63
20,CCc1cc(N2CCC(n3cc(C(=O)NCC(C)C)nn3)CC2)ncn1,41.4
21,Fc1ccc(CCC2CCCN(Cc3c[nH]cn3)C2)c(F)c1 (stereo not given),-6.51
22,COc1ccc(-c2cc[nH]n2)cc1CNC1CCCC1,-52.8

row,SMILES,cytotoxicity at 10 µM [%]
1,O=C(NCc1cc(N2CCOCC2)ncn1)c1cccc(CO)n1,-7.76
2,CC(C)n1ccnc1C1CCCN(c2ccnc3ccccc23)C1 (stereo not given),38.4
3,COc1ccc(N(c2ccc(OC)cc2)c2ccc(C(=O)O)s2)cc1,18.5
4,COC(=O)c1ccc(CNCc2cn(C)nc2C)cc1,-8.55
5,Cc1cc(-c2cnc(N3CCN(C)CC3)nc2-c2ccc(C)s2)on1,-3.68
6,Cc1csc(C2CCCCN2C(=O)c2cc(C(C)C)[nH]n2)n1 (stereo not given),-1.59
7,Cn1nccc1C1CCN(CC(=O)NCC2CC2)CC1,-9.38
8,O=C(CCCc1cccs1)N1CCC(N2CCNC2=O)CC1,2.83
9,O=C(Cc1ccc2c(c1)CCCC2)NCCc1ccccn1,1.9
10,CNS(=O)(=O)c1cccc(CNc2nccc(C(F)(F)F)n2)c1,17.2
11,Cc1cc(F)ccc1-c1ccccc1CC1CNCCNC1=O (stereo not given),5.08
12,CC(C)N(Cc1ccc(C(=O)O)o1)C(C)C,-1.2
13,Cc1ncc(CN(Cc2ccccn2)Cc2ccccc2Cl)n1C,-1.45
14,Cc1cc(C[C@@H]2CCC[C@H]2NCc2ccccc2C(F)(F)F)on1,2.8
15,CCn1cc2c(n1)CN(Cc1nccs1)CC2COCC1CC1 (stereo not given),6.07
16,COc1ncccc1CN1CCC2(CC1)COCCN2C,16.6
17,O=C1[C@@H]2CCN(Cc3ccoc3)C[C@@H]2OCCN1Cc1cccc(F)c1,-98.2
18,CCN(C)C1COC2(CCN(C(=O)c3ccc(Cl)cc3)CC2)C1 (stereo not given),-2.57
19,CC(=O)NCC(=O)N1CCn2cc(CN3CCCCC3)nc2C1,-3.34
20,O=S(=O)(c1cccs1)N1CC[C@@H](O)[C@@H]1Cc1ccncc1,-72.8
21,CC(=O)NCc1nn(C)c2c1CN(Cc1ccsc1)C2,-144
22,CCOCCN1CCN(C=C2NN=C(c3occc3C)O2)CC1,-50.4
